# Test results from paper PMC4856055 (Journal of medicinal chemistry, 2015).
# Several values for one entry are separate records, joined by “and”; a condition that tells them apart may be missing. Equal values may be shown once. Read-outs that look alike come from different tables or passages of the source.
# Tests used:
# [1] = test system: PSMA+ PC3 PIP and PSMA– PC3 flu xenografts; assay type: in vivo, mice; conditions: for PIP:blood ratio / PIP:flu ratio / PIP:kidney ratio / PIP:muscle ratio / biodistribution, PC-3 PIP tumor / biodistribution, PC-3 flu tumor / biodistribution, bladder / biodistribution, blood / biodistribution, bone / biodistribution, fat / biodistribution, heart / biodistribution, kidney / biodistribution, large intestine / biodistribution, liver / biodistribution, lung / biodistribution, muscle / biodistribution, pancreas / biodistribution, small intestine / biodistribution, spleen / biodistribution, stomach: tumor bearing mice
# [2] = test system: PSMA+ PC3 PIP and PSMA– PC3 flu tumor xenografts; assay: Small animal PET or PET/CT imaging of tumor bearing mice; assay type: in vivo
# PSMA = PSMA (Homo sapiens, UniProt Q04609); assay: PSMA inhibitory activity, fluorescence-based Amplex red glutamic acid; assay type: biochemical; conditions: for Ki: LNCaP cell lysates, 4 µM NAAG, Cheng-Prusoff conversion
# PSMA, sequence (Q04609 whole entry): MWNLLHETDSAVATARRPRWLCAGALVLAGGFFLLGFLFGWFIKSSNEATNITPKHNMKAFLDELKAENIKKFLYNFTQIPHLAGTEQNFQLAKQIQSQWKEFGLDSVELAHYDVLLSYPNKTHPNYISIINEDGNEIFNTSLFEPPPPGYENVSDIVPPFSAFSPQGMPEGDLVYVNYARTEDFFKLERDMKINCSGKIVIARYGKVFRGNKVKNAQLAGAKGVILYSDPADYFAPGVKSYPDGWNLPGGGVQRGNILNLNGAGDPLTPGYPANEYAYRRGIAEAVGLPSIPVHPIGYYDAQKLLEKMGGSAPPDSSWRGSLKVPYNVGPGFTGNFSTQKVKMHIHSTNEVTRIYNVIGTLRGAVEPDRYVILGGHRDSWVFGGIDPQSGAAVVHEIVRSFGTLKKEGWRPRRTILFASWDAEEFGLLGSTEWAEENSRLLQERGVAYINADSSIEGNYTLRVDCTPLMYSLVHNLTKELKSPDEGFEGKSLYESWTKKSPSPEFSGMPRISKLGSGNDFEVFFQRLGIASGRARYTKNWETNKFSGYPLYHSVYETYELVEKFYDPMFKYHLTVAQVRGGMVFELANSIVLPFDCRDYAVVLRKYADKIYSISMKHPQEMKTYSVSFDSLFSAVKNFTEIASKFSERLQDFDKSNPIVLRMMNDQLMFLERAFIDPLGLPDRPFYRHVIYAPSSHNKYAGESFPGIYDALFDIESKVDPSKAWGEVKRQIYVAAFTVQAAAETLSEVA
# Summary of the method: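 LNCaP cell lysate was incubated with the test compound and NAAG substrate for 120 min. Glutamate released by NAAG hydrolysis was detected by a further 60 min incubation with Amplex red glutamic acid working solution, then fluorescence was read at excitation 490 nm and emission 642 nm. IC50 was taken from semilog inhibition curves and converted to Ki by Cheng-Prusoff. Assays were run in triplicate.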
compound,measurement,setting,value
"O=C(O)CCC(OC(=O)NC(CCCCNC(=O)c1ccc(Br)cc1[18F])C(=O)O)C(=O)O (stereo not shown) [[^18F]23, 4-Bromo-2-[^18F]fluorobenzoyllysineoxypentanedioic acid (OPA) carbamate]",PIP:blood ratio,[1]; 0.5 h postinjection,13 and 13.5
same,PIP:flu ratio,[1]; 0.5 h postinjection,28.7
same,PIP:kidney ratio,[1]; 0.5 h postinjection,0.5
same,PIP:muscle ratio,[1]; 0.5 h postinjection,93 and 93.3
same,"biodistribution, PC-3 PIP tumor",[1]; 0.5 h postinjection,63 % ID/g and 63.4 ± 7.16 % ID/g
same,"biodistribution, PC-3 flu tumor",[1]; 0.5 h postinjection,2.21 ± 0.19 % ID/g
same,"biodistribution, bladder",[1]; 0.5 h postinjection,2.84 ± 0.65 % ID/g
same,"biodistribution, blood",[1]; 0.5 h postinjection,4.69 ± 0.33 % ID/g
same,"biodistribution, bone",[1]; 0.5 h postinjection,0.89 ± 0.14 % ID/g
same,"biodistribution, fat",[1]; 0.5 h postinjection,1.02 ± 0.12 % ID/g
same,"biodistribution, heart",[1]; 0.5 h postinjection,1.72 ± 0.31 % ID/g
same,"biodistribution, kidney",[1]; 0.5 h postinjection,135 ± 23.0 % ID/g
same,"biodistribution, large intestine",[1]; 0.5 h postinjection,1.35 ± 0.35 % ID/g
same,"biodistribution, liver",[1]; 0.5 h postinjection,15.5 ± 1.57 % ID/g
same,"biodistribution, lung",[1]; 0.5 h postinjection,4.59 ± 0.78 % ID/g
same,"biodistribution, muscle",[1]; 0.5 h postinjection,0.68 ± 0.07 % ID/g
same,"biodistribution, pancreas",[1]; 0.5 h postinjection,1.45 ± 0.15 % ID/g
same,"biodistribution, small intestine",[1]; 0.5 h postinjection,1.51 ± 0.71 % ID/g
same,"biodistribution, spleen",[1]; 0.5 h postinjection,19.9 ± 7.80 % ID/g
same,"biodistribution, stomach",[1]; 0.5 h postinjection,1.08 ± 0.07 % ID/g
same,PIP:blood ratio,[1]; 1 h postinjection,40 and 40.3
same,PIP:flu ratio,[1]; 1 h postinjection,69.4
same,PIP:kidney ratio,[1]; 1 h postinjection,0.5
same,PIP:muscle ratio,[1]; 1 h postinjection,208 and 208.1
same,"biodistribution, PC-3 PIP tumor",[1]; 1 h postinjection,64.5 ± 7.71 % ID/g
same,"biodistribution, PC-3 flu tumor",[1]; 1 h postinjection,0.93 ± 0.19 % ID/g
same,"biodistribution, bladder",[1]; 1 h postinjection,5.11 ± 3.57 % ID/g
same,"biodistribution, blood",[1]; 1 h postinjection,1.60 ± 1.17 % ID/g
same,"biodistribution, bone",[1]; 1 h postinjection,0.48 ± 0.17 % ID/g
same,"biodistribution, fat",[1]; 1 h postinjection,0.79 ± 0.74 % ID/g
same,"biodistribution, heart",[1]; 1 h postinjection,0.79 ± 0.14 % ID/g
same,"biodistribution, kidney",[1]; 1 h postinjection,139 ± 23.7 % ID/g
same,"biodistribution, large intestine",[1]; 1 h postinjection,0.71 ± 0.35 % ID/g
same,"biodistribution, liver",[1]; 1 h postinjection,11.9 ± 2.95 % ID/g
same,"biodistribution, lung",[1]; 1 h postinjection,2.62 ± 0.30 % ID/g
same,"biodistribution, muscle",[1]; 1 h postinjection,0.31 ± 0.05 % ID/g
same,"biodistribution, pancreas",[1]; 1 h postinjection,0.80 ± 0.21 % ID/g
same,"biodistribution, small intestine",[1]; 1 h postinjection,1.67 ± 0.70 % ID/g
same,"biodistribution, spleen",[1]; 1 h postinjection,9.62 ± 5.53 % ID/g
same,"biodistribution, stomach",[1]; 1 h postinjection,0.67 ± 0.18 % ID/g
same,PIP:blood ratio,[1]; 2 h postinjection,148 and 147.6
same,PIP:flu ratio,[1]; 2 h postinjection,233.4
same,PIP:kidney ratio,[1]; 2 h postinjection,0.7
same,PIP:muscle ratio,[1]; 2 h postinjection,643 and 643.1
same,"biodistribution, PC-3 PIP tumor",[1]; 2 h postinjection,90.0 ± 13.6 % ID/g
same,"biodistribution, PC-3 flu tumor",[1]; 2 h postinjection,0.39 ± 0.01 % ID/g
same,"biodistribution, bladder",[1]; 2 h postinjection,4.22 ± 1.58 % ID/g
same,"biodistribution, blood",[1]; 2 h postinjection,0.61 ± 0.41 % ID/g
same,"biodistribution, bone",[1]; 2 h postinjection,0.20 ± 0.03 % ID/g
same,"biodistribution, fat",[1]; 2 h postinjection,0.88 ± 0.80 % ID/g
same,"biodistribution, heart",[1]; 2 h postinjection,0.35 ± 0.07 % ID/g
same,"biodistribution, kidney",[1]; 2 h postinjection,127 ± 37.1 % ID/g
same,"biodistribution, large intestine",[1]; 2 h postinjection,0.51 ± 0.30 % ID/g
same,"biodistribution, liver",[1]; 2 h postinjection,6.42 ± 1.06 % ID/g
same,"biodistribution, lung",[1]; 2 h postinjection,1.21 ± 0.14 % ID/g
same,"biodistribution, muscle",[1]; 2 h postinjection,0.14 ± 0.02 % ID/g
same,"biodistribution, pancreas",[1]; 2 h postinjection,0.37 ± 0.07 % ID/g
same,"biodistribution, small intestine",[1]; 2 h postinjection,0.52 ± 0.17 % ID/g
same,"biodistribution, spleen",[1]; 2 h postinjection,5.69 ± 2.14 % ID/g
same,"biodistribution, stomach",[1]; 2 h postinjection,0.67 ± 0.72 % ID/g
same,PIP:blood ratio,[1]; 4 h postinjection,240 and 240.1
same,PIP:flu ratio,[1]; 4 h postinjection,461.5
same,PIP:kidney ratio,[1]; 4 h postinjection,1.4
same,PIP:muscle ratio,[1]; 4 h postinjection,792 and 791.9
same,"biodistribution, PC-3 PIP tumor",[1]; 4 h postinjection,74 % ID/g and 74.4 ± 9.19 % ID/g
same,"biodistribution, PC-3 flu tumor",[1]; 4 h postinjection,0.16 ± 0.03 % ID/g
same,"biodistribution, bladder",[1]; 4 h postinjection,3.30 ± 3.03 % ID/g
same,"biodistribution, blood",[1]; 4 h postinjection,0.31 ± 0.09 % ID/g
same,"biodistribution, bone",[1]; 4 h postinjection,0.09 ± 0.05 % ID/g
same,"biodistribution, fat",[1]; 4 h postinjection,0.53 ± 0.27 % ID/g
same,"biodistribution, heart",[1]; 4 h postinjection,0.14 ± 0.08 % ID/g
same,"biodistribution, kidney",[1]; 4 h postinjection,54.5 ± 22.2 % ID/g
same,"biodistribution, large intestine",[1]; 4 h postinjection,0.81 ± 0.15 % ID/g
same,"biodistribution, liver",[1]; 4 h postinjection,2.95 ± 1.97 % ID/g
same,"biodistribution, lung",[1]; 4 h postinjection,0.58 ± 0.32 % ID/g
same,"biodistribution, muscle",[1]; 4 h postinjection,0.09 ± 0.07 % ID/g
same,"biodistribution, pancreas",[1]; 4 h postinjection,0.13 ± 0.03 % ID/g
same,"biodistribution, small intestine",[1]; 4 h postinjection,0.23 ± 0.05 % ID/g
same,"biodistribution, spleen",[1]; 4 h postinjection,1.68 ± 1.03 % ID/g
same,"biodistribution, stomach",[1]; 4 h postinjection,0.12 ± 0.07 % ID/g
same,tumor/kidney ratio,[1]; at 2–4 h,approximately 1
same,PSMA– PC3 flu tumor uptake,"[1]; mouse, in vivo",no specific uptake
same,defluorination in vivo (from bone uptake),"[1]; mouse, in vivo",lack of significant defluorination in vivo
same,PSMA+ PC3 PIP tumor uptake on small animal PET imaging,[2]; male SCID mice with PSMA+ PC3 PIP and PSMA– PC3 flu xenografts,Intense and selective radiotracer uptake
same,uptake in salivary glands on imaging,"[2]; mouse, in vivo",Neither [^18F]23 nor [^18F]24 demonstrated any uptake in salivary glands
"O=C(O)CC[C@H](NC(=O)O[C@@H](CCCCNC(=O)c1ccc(F)cc1)C(=O)O)C(=O)O [compound 12, (S)-2-(((((S)-1-Carboxy-5-(4-fluorobenzamido)pentyl)oxy)-carbonyl)amino)pentanedioic Acid]",reduction in binding affinity compared to 9,PSMA,more than 150 fold
"O=C(O)CC[C@H](OC(=O)N[C@@H](CCCCNC(=O)c1ccc(F)cc1)C(=O)O)C(=O)O [compound 13, (S)-2-((((S)-1-Carboxy-5-(4-fluorobenzamido)pentyl)-carbamoyl)oxy)pentanedioic Acid]",reduction in binding affinity compared to 9,PSMA,30 fold
same,Ki,PSMA; Ki,9.2 nM
"O=C(O)CC[C@H](OC(=O)N[C@@H](CCCCNC(=O)c1ccc(Br)cc1F)C(=O)O)C(=O)O [compound 23, (S)-2-((((S)-5-(4-Bromo-2-fluorobenzamido)-1-carboxypentyl)carbamoyl)oxy)pentanedioic Acid]",decrease in potency compared with the corresponding ureas 26 and 27,PSMA,< 10 fold
same,Ki,PSMA; Ki,0.11 nM
O=C(O)CC[C@H](OC(=O)N[C@@H](CCCCNC(=O)c1ccc(I)cc1F)C(=O)O)C(=O)O [compound 24],decrease in potency compared with the corresponding ureas 26 and 27,PSMA,< 10 fold
same,Ki,PSMA,0.21 nM
"O=C(O)CC[C@H](NC(=O)N[C@@H](CCCCNC(=O)c1ccc(Br)cc1F)C(=O)O)C(=O)O [compound 26, (S)-2-(3-((S)-5-(4-Bromo-2-fluorobenzamido)-1-carboxypentyl)ureido)pentanedioic Acid]",Ki,PSMA; Ki,0.036 nM and 0.04 nM
"O=C(O)CC[C@H](NC(=O)N[C@@H](CCCCNC(=O)c1ccc(I)cc1F)C(=O)O)C(=O)O [compound 27, (S)-2-(3-((S)-5-(4-Iodo-2-fluorobenzamido)-1-carboxypentyl)ureido)pentanedioic Acid]",Ki,PSMA; Ki,0.023 nM and 0.02 nM
